Screening results (PubChem BioAssay)
Most compounds without a hit are left out; they make up all but 4% or so of the library.
ABHD5-PLIN5 inh: ABHD5-PLIN5 protein interaction inhibition. inhibition, % at 4 µM. Q00G26+Q8WTS1. actives 0.78% (n = 360,000). Split G. princeps luciferase complementation, luminescence, 4 h;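 active = inhibition above the mean inhibition across every tested compound plus 3 SD, cut at about 22% in these data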
UPR XBP1 act: adaptive UPR (XBP1) activation; CHO-XBP1 luciferase reporter, IRE1-XBP1 UPR activation, luminescence; percent of tunicamycin response, DMSO as zero; activation, % at 20 µM; actives 0.33% (n = 330,000); AID 463104;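 active = versus positive control, 20 µM dose yields 30% or more activation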
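Material: IRE1-XBP1 luciferase reporter CHO line / Quantity: one thousand reporter cells per well / Buffer or medium: F12 with 10% serum / Compound: 20 µM single concentration, DMSO 1% / Times: 6 h treatment, 37 °C / Detection: Steady-Glo luciferase glow luminescence, 10 min after reagent addition / Benchmarks: tunicamycin high, DMSO low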
Granule exo inh: blocks lytic granule exocytosis; TALL-104 LAMP-1 surface exposure, flow cytometry; cells stimulated with thapsigargin and PMA; inhibition, % at 10 µM; actives 0.66% (n = 360,000); AID 651702;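 active = inhibition above about 55%, limit read from the data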
UPR CHOP act: apoptotic UPR (CHOP) activation; CHO-CHOP luciferase reporter, luminescence; percent of tunicamycin response over DMSO baseline; activation, % at 10 µM; actives 0.34% (n = 330,000);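 active = at 10 µM dose, activation of 40% or more, normalized to positive control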
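assay system = CHO CHOP reporter cells | amount = 500 CHO-CHOP cells per well | buffer or medium = F12 with 10% FBS | incubation = 16-18 h cell attachment, then 6 h compound exposure, 37 °C | detection = luminescence read with Steady-Glo | read-out = percent activation relative to tunicamycin control | controls = tunicamycin high control, DMSO low control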
Mdm2 MdmX PPI: disrupts the human Mdm2-MdmX interaction; O15151+Q00987; SaOS-2 split-luciferase Mdm2/MdmX complementation, luminescence; inhibition, % at 8 µM; actives 3% (n = 330,000);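 active = inhibition of at least 50% at 8 µM in the primary screen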
Target sequence (O15151 whole entry, looked up): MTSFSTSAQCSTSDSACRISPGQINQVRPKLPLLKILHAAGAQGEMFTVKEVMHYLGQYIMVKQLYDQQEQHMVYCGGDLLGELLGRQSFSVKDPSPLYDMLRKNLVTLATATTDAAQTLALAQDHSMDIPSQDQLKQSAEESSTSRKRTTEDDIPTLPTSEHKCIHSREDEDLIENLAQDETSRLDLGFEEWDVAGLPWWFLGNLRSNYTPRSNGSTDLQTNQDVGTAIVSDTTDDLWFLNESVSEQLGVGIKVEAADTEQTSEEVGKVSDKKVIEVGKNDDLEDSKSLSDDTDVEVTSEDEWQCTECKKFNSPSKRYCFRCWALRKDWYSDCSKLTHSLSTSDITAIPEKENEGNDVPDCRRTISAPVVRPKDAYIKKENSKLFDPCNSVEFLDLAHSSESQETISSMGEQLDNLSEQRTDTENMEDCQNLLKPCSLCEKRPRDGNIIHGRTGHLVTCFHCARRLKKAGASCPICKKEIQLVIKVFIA
Target sequence (Q00987 whole entry, looked up): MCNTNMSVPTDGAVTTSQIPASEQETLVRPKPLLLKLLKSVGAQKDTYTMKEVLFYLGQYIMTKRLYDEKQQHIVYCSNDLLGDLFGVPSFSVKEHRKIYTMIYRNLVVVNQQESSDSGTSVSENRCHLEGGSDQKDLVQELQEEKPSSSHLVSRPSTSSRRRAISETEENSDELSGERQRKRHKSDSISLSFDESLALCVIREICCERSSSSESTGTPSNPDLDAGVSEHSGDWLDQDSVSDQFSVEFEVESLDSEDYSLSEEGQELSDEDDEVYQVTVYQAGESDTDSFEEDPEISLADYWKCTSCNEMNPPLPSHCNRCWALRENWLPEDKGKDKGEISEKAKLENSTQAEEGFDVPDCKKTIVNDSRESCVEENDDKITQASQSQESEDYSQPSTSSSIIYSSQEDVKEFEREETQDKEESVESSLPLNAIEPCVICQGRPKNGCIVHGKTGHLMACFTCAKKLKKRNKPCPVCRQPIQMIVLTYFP
Mdm2 MdmX conf: human Mdm2/MdmX binding inhibition, confirmed; shares compounds with Mdm2 MdmX PPI; luminescent assay; inhibition, % at 8 µM; actives 55% (n = 10,000); in the data active = inhibition above about 40%
Full FLuc ctr: inhibits full-length luciferase, flagging false Mdm2/MdmX hits | AID 504607 | SaOS-2 full-length luciferase counterscreen, luminescence | actives 77% (n = 6,200) | shares compounds with Mdm2 MdmX PPI | inhibition, % at 8 µM;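 active = mean inhibition at 8 µM reaching about 37%, which flags the compound as non-specific, limit read from the data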;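 also: p53-null SaOS-2 cells with luciferase driven by a doxycycline-inducible promoter; compound on cells about two nights before reading with doxycycline added after day one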
Large screens that a line does not name were inactive (follow-up assays come after a bar, where shown).

CCN1C(=O)N[C@@H](c2cccc(F)c2)C(C(=O)OC)=C1C	none
O=C(NCCN1CCN(c2ccccc2F)CC1)C1c2ccccc2C(=O)N2CCc3ccccc3C12 (configuration not stated)	none
CC(=O)C1=C(c2ccccc2)NC(=S)NC1c1ccc(O)c(O)c1 (configuration not stated)	none
CCCCN(C)CCCNC(=O)c1cn(CC)c2ccc(S(=O)(=O)N3CCc4ccccc4C3)cc2c1=O	Mdm2 MdmX PPI 54.2 | Mdm2 MdmX conf inactive
COCCN1C(=S)N[C@@H](c2cccc(F)c2)C(C(=O)OC)=C1C	Mdm2 MdmX PPI 59.4 (no result: ABHD5-PLIN5 inh, Granule exo inh) | Mdm2 MdmX conf inactive
O=C(NCc1ccco1)c1nc2c(nnn2Cc2ccccc2Cl)c(=O)[nH]1	Mdm2 MdmX PPI 88.3 | Mdm2 MdmX conf 93.2 | Full FLuc ctr inactive
Cc1cccc(N2CCN(C(=O)c3cccc(N4CCCC4=O)c3)C(C)C2)c1 (configuration not stated)	Mdm2 MdmX PPI 54.6 | Mdm2 MdmX conf 60.1 | Full FLuc ctr 50.3
Cc1ccc(CCNC(=O)CCS(=O)(=O)c2ccc3nc(C)sc3c2)cc1	none
CCN(CC)CCCN=C1N[C@@H](c2cccc(F)c2)C(C(=O)OC)=C(C)N1Cc1ccccc1	Mdm2 MdmX PPI 99.6 | Mdm2 MdmX conf 83.1 | Full FLuc ctr 58.7
Cc1ccc2[nH]c(=O)c(C3C(C#N)=C(N)Oc4c3ccc3cccnc43)cc2c1 (configuration not stated)	Mdm2 MdmX PPI 57 | Mdm2 MdmX conf 42 | Full FLuc ctr 44
Cc1cc(C)cc(NC(=O)CCCSc2nc3ccccc3[nH]2)c1	none
C(=N\Nc1nc2ccccc2s1)/c1cccs1	none
COc1ccc(C(CC(=O)c2ccc(C)cc2)C(C#N)C#N)cc1OC (configuration not stated)	Mdm2 MdmX PPI 56 | Mdm2 MdmX conf 44 | Full FLuc ctr 47
COC(=O)C1=C(C)N(Cc2ccccc2)C(=S)N[C@H]1c1cccc(F)c1	none
CCCC(=O)NC(NC(=S)Nc1ccc(N=Nc2ccccc2)cc1)C(Cl)(Cl)Cl (configuration not stated)	Mdm2 MdmX PPI 86 | Mdm2 MdmX conf 89 | Full FLuc ctr inactive
COC(=O)c1ccc(NC(=S)Nc2ccccc2)cc1	none
Cc1cnc(NC(=O)Nc2ccc(OCc3ccccc3)cc2)c(Br)c1	none
Nc1c(C(=O)Nc2ccc(F)cc2)sc(=S)n1-c1ccccc1F	Mdm2 MdmX PPI 71.6 | Mdm2 MdmX conf inactive
NC(=O)c1ncn([C@@H]2O[C@H](CNCc3ccccc3C#Cc3ccccc3)[C@@H](O)[C@H]2O)n1	none (no result: UPR XBP1 act, UPR CHOP act, Mdm2 MdmX PPI)
Cc1nnc(SC(=O)N2c3ccccc3Sc3ccccc32)s1	Mdm2 MdmX PPI 97 | Mdm2 MdmX conf 98 | Full FLuc ctr 52
O=C(/C=C/c1cccc([N+](=O)[O-])c1)n1cnc2ccccc21	ABHD5-PLIN5 inh 23.1, Mdm2 MdmX PPI 100.3 | Mdm2 MdmX conf 93.8 | Full FLuc ctr inactive
CCOC(=O)N/N=C\c1ccc(C)s1	none
CCOc1cc(CNCCc2ccc(S(N)(=O)=O)cc2)cc(Cl)c1OCc1ccccc1	Mdm2 MdmX PPI 67.2 | Mdm2 MdmX conf inactive | Full FLuc ctr 52.7
COc1cc(C(=O)NC2CCCCC2)ccc1OCc1ccc(Cl)cc1Cl	Mdm2 MdmX PPI 58 | Mdm2 MdmX conf inactive
CC(=O)Nc1c(-c2ccccc2)nc2ccc(Cl)cn12	none
COC(=O)C1=C(C)NC(C)=C(C(=O)OC)C1c1cc2cc(C)ccc2[nH]c1=O	none
Cc1cc(NC(=O)CCCN2C(=O)/C(=C/c3ccccc3Cl)SC2=S)no1	Mdm2 MdmX PPI 68 | Mdm2 MdmX conf 43 | Full FLuc ctr 58
O=C1N/C(=C\c2ccc(N3CCOCC3)c(F)c2)C(=O)N1Cc1ccccc1	Mdm2 MdmX PPI 73 | Mdm2 MdmX conf 40 | Full FLuc ctr 74
COc1ccccc1N1CCN(C(=O)COc2ccc(C)cc2Br)CC1	none
COc1ccc(-c2c[n+]3c(n2-c2ccc(C)cc2)CCCCC3)cc1	Mdm2 MdmX PPI 62 | Mdm2 MdmX conf 40 | Full FLuc ctr 49
C[C@H](CO)N1C[C@H](C)[C@@H](CN(C)Cc2ccc(C(=O)O)cc2)Oc2c(NC(=O)C3CC3)cccc2C1=O	none
Cc1cc(C)n(-c2nc(NCCC(C)C)c3c4c(sc3n2)COC(C)(C)C4)n1	none (no result: UPR XBP1 act, UPR CHOP act, Mdm2 MdmX PPI)
O=C1/C(=C\c2cccc([N+](=O)[O-])c2O)SC(=S)N1Cc1ccccc1	none (no result: UPR XBP1 act, UPR CHOP act, Mdm2 MdmX PPI)
N#C/C(=C\c1ccc(-c2nc3ccccc3s2)o1)C(N)=O	none
CCCC(=O)NC(NC(=S)Nc1ccc(S(N)(=O)=O)cc1)C(Cl)(Cl)Cl (configuration not stated)	none
CCOC(=O)N1CCN(c2ncnc3c2[nH]c2ccc(OC)cc23)CC1	none
CCOCCCn1c(SCC(=O)Nc2cc(C(C)(C)C)nn2-c2ccccc2)nc2ccccc2c1=O	Mdm2 MdmX PPI 54 | Mdm2 MdmX conf inactive
O/N=C\c1ccc(-c2ccccc2)o1	none
Cc1ccc(C(=O)c2cc([N+](=O)[O-])ccc2N2CCOCC2)c(C)c1	Mdm2 MdmX PPI 67 | Mdm2 MdmX conf 58 | Full FLuc ctr 97
COc1ccc(-c2ccc([C@H]3[C@@H]4C=CCC[C@@]4(C)C(=O)N3Cc3ccccc3)c(F)c2)cc1OC	Mdm2 MdmX PPI 63 | Mdm2 MdmX conf inactive
CCOC(=O)C1=C(C)NC(=S)N(C(C)=O)C1c1ccc(OC)c(OC)c1 (configuration not stated)	Mdm2 MdmX PPI 56.5 | Mdm2 MdmX conf inactive
CN(C)C(CNC(=O)c1ccc(NS(=O)(=O)c2ccc(F)cc2)cc1)c1ccco1 (configuration not stated)	none
Cc1ccc(NC(=O)c2cc(=O)c3ccccc3o2)cc1S(=O)(=O)N1CCOCC1	none
Cc1ccc(NC(=O)CN2C(=O)NC3(CCCC3)C2=O)nc1	none
CCN(CC)CCC(=O)N1c2ccccc2Sc2ccc(Cl)cc21	Mdm2 MdmX PPI 56 | Mdm2 MdmX conf inactive | Full FLuc ctr 65
